Reference: ChEMBL document CHEMBL1955865, “Synthesis of novel spirooxindole derivatives by one pot multicomponent reaction and their antimicrobial activity” (2012)
Converted amounts (≈) assume the structure as drawn. The source made the active and inactive calls. No cut-off for these calls is given here.

Key:
[1] = Antifungal activity against Malassezia pachydermatis after 48 to 72 hrs by twofold serial dilution method; assay type: functional
Summary of the method: (§1)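 Broth two-fold serial dilution, 1000 to 15.62 µg/ml, with compound dissolved in 2% DMSO, in 96-well plates. Filamentous fungal spores came from 10-day SDA slants at 28 °C, and yeast from SDB grown 48 h at 28 °C. Incubation was 48-72 h at 28 °C. MIC was the lowest concentration with no visible fungal growth.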

Candida albicans [2] = assay: Antifungal activity against Candida albicans MTCC 227 after 48 to 72 hrs by twofold serial dilution method; assay type: functional; summary of the method: as §1
Botrytis cinerea [3] = assay: Antifungal activity against Botrytis cinerea after 48 to 72 hrs by twofold serial dilution method; assay type: functional; summary of the method: as §1
[4] = Antifungal activity against Malassezia pachydermatis at 1000 ug/disc after 48 hrs by disc diffusion assay; assay type: functional
Summary of the method: (§2)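 Fungal disc diffusion with inoculum from SDA spores (filamentous) or SDB culture (yeast). Test cultures were swabbed on agar, and discs at 1000 µg/disc were left 30 min at room temperature, with a solvent negative control. Plates were incubated 48 h at 27 °C. Zone of inhibition was measured in mm, and the experiment was repeated twice.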

Candida albicans [5] = assay: Antifungal activity against Candida albicans MTCC 227 at 1000 ug/disc after 48 hrs by disc diffusion assay; assay type: functional; conditions: for zone of inhibition at 1000 µg/disc: MTCC 227, 48 h, read-out: IZ; summary of the method: as §2
Botrytis cinerea [6] = assay: Antifungal activity against Botrytis cinerea at 1000 ug/disc after 48 hrs by disc diffusion assay; assay type: functional; conditions: for zone of inhibition at 1000 µg/disc: read-out: IZ; summary of the method: as §2
Staphylococcus aureus [7] = assay: Antibacterial activity against Staphylococcus aureus MTCC 96 after 24 hrs by twofold serial dilution method; assay type: functional; conditions: MTCC 96, 24 h
Summary of the method: (§3)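 Bacteria grown in Mueller Hinton broth for 24 h at 37 °C and diluted to about 10^4 CFU/ml. Compound in 2% DMSO was serially diluted two-fold (1000 to 15.62 µg/ml) in medium in 96-well plates and inoculated. Plates were incubated 24 h at 37 °C. 5 µl of broth was spotted onto MHA, and MIC was taken as the lowest concentration with no visible growth on agar.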

Staphylococcus aureus [8] = assay: Antibacterial activity against methicillin-resistant Staphylococcus aureus after 24 hrs by twofold serial dilution method; assay type: functional
Summary of the method: (§4)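 Broth microdilution in MHB following the standard bacterial reference method. Compound was dissolved in DMSO (2%) and serially diluted two-fold from 1000 to 15.62 µg/ml in 96-well plates, with an inoculum of about 10^4 CFU/ml. Streptomycin and ciprofloxacin were positive controls. After 24 h at 37 °C, 5 µl of broth was subcultured on MHA. MIC was the lowest concentration without visible growth on agar.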

Micrococcus luteus [9] = assay: Antibacterial activity against Micrococcus luteus after 24 hrs by twofold serial dilution method; assay type: functional; summary of the method: as §3
Klebsiella aerogenes [10] = assay: Antibacterial activity against Enterobacter aerogenes MTCC 111 after 24 hrs by twofold serial dilution method; assay type: functional; conditions: MTCC 111, 24 h; summary of the method: as §3
Proteus vulgaris [11] = assay: Antibacterial activity against Proteus vulgaris MTCC 1771 after 24 hrs by twofold serial dilution method; assay type: functional; conditions: MTCC 1771, 24 h; summary of the method: as §3
Klebsiella pneumoniae [12] = assay: Antibacterial activity against Klebsiella pneumoniae MTCC 109 after 24 hrs by twofold serial dilution method; assay type: functional; conditions: MTCC 109, 24 h; summary of the method: as §3
Salmonella typhimurium [13] = assay: Antibacterial activity against Salmonella Typhimurium MTCC 1251 after 24 hrs by two-fold serial dilution method; assay type: functional, Salmonella enterica subsp. enterica serovar Typhimurium; conditions: Salmonella enterica, MTCC 1251, 24 h; summary of the method: as §3
[14] = tested on: Salmonella enterica subsp. enterica serovar Paratyphi B; assay: Antibacterial activity against Salmonella paratyphi B after 24 hrs by twofold serial dilution method; assay type: functional; summary of the method: as §4
Staphylococcus aureus [15] = assay: Antibacterial activity against Staphylococcus aureus MTCC 96 at 1000 ug/disc after 24 hrs by disc diffusion assay; assay type: functional; conditions: for zone of inhibition at 1000 µg/disc: MTCC 96, 24 h, read-out: IZ
Summary of the method: (§5)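 Disc diffusion on Mueller Hinton agar. Cultures (about 10^4 CFU/ml) were swabbed on and dried 10 min. Discs loaded at 1000 µg/disc were left 30 min at room temperature for diffusion, with a solvent negative control. Plates were incubated 24 h at 37 °C. Inhibition zones were measured in mm, and the experiment was done twice.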

Staphylococcus aureus [16] = assay: Antibacterial activity against methicillin-resistant Staphylococcus aureus at 1000 ug/disc after 24 hrs by disc diffusion assay; assay type: functional; conditions: for zone of inhibition at 1000 µg/disc: read-out: IZ
Summary of the method: (§6)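 Disc diffusion on Mueller Hinton agar. Bacteria were grown 24 h at 37 °C in MHB and diluted to about 10^4 CFU/ml, swabbed onto plates and dried 10 min. Discs were loaded at 1000 μg/disc and held 30 min at room temperature for diffusion. Solvent served as negative control. After 24 h at 37 °C, inhibition zones were read in mm; run twice.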

Micrococcus luteus [17] = assay: Antibacterial activity against Micrococcus luteus at 1000 ug/disc after 24 hrs by disc diffusion assay; assay type: functional; conditions: read-out: IZ; summary of the method: as §5
Klebsiella aerogenes [18] = assay: Antibacterial activity against Enterobacter aerogenes MTCC 111 at 1000 ug/disc after 24 hrs by disc diffusion assay; assay type: functional; conditions: for zone of inhibition at 1000 µg/disc: MTCC 111, 24 h, read-out: IZ; summary of the method: as §5
Proteus vulgaris [19] = assay: Antibacterial activity against Proteus vulgaris MTCC 1771 at 1000 ug/disc after 24 hrs by disc diffusion assay; assay type: functional; conditions: for zone of inhibition at 1000 µg/disc: MTCC 1771, 24 h, read-out: IZ; summary of the method: as §5
Klebsiella pneumoniae [20] = assay: Antibacterial activity against Klebsiella pneumoniae MTCC 109 at 1000 ug/disc after 24 hrs by disc diffusion assay; assay type: functional; conditions: for zone of inhibition at 1000 µg/disc: MTCC 109, 24 h, read-out: IZ; summary of the method: as §5
Salmonella typhimurium [21] = assay: Antibacterial activity against Salmonella Typhimurium MTCC 1251 at 1000 ug/disc after 24 hrs by disc diffusion assay; assay type: functional, Salmonella enterica subsp. enterica serovar Typhimurium; conditions: Salmonella enterica, MTCC 1251, 24 h; read-out: IZ; summary of the method: as §5
[22] = tested on: Salmonella enterica subsp. enterica serovar Paratyphi B; assay: Antibacterial activity against Salmonella paratyphi B at 1000 ug/disc after 24 hrs by disc diffusion assay; assay type: functional; conditions: for zone of inhibition at 1000 µg/disc: read-out: IZ; summary of the method: as §6

Row | SMILES | MIC [1] [µg/mL] | MIC (Candida albicans [2]) [µg/mL] | MIC (Botrytis cinerea [3]) | inhibition zone (IZ) [4] | zone of inhibition at 1000 µg/disc (Candida albicans [5]) [mm] | zone of inhibition at 1000 µg/disc (Botrytis cinerea [6]) [mm] | MIC (Staphylococcus aureus [7]) [µg/mL] | MIC (Staphylococcus aureus [8]) [µg/mL] | MIC (Micrococcus luteus [9]) [µg/mL] | MIC (Klebsiella aerogenes [10]) [µg/mL] | MIC (Proteus vulgaris [11]) [µg/mL] | MIC (Klebsiella pneumoniae [12]) [µg/mL] | zone of inhibition at 1000 µg/disc (Staphylococcus aureus [15]) [mm] | zone of inhibition at 1000 µg/disc (Staphylococcus aureus [16]) [mm] | zone of inhibition at 1000 µg/disc (Micrococcus luteus [17]) [mm] | zone of inhibition at 1000 µg/disc (Klebsiella aerogenes [18]) [mm] | zone of inhibition at 1000 µg/disc (Proteus vulgaris [19]) [mm] | zone of inhibition at 1000 µg/disc (Klebsiella pneumoniae [20]) [mm] | zone of inhibition at 1000 µg/disc (Salmonella typhimurium [21]) [mm] | inhibition zone (IZ) [22] | further results
1 | OC(Cn1cncn1)(Cn1cncn1)c1ccc(F)cc1F [FLUCONAZOLE] | 12.5 (≈ 40.8 µM) | > 100 | inactive |  |  |  |  |  |  |  |  |  |  |  |  |  |  |  |  |  | 
2 | CCN1C(=O)C2(C3=C(CN2C)C(=O)c2ccccc2C3=O)c2ccccc21 (stereo unspecified) | 250 (≈ 698 µM) | 500 (≈ 1400 µM) | 500 µg/mL (≈ 1400 µM) | 11 mm | 10 | 8 | 15.6 (≈ 43.6 µM) | 250 (≈ 698 µM) | 31.2 (≈ 87.2 µM) | 250 (≈ 698 µM) | 62.5 (≈ 174 µM) | 250 (≈ 698 µM) | 22 | 13 | 18 | 12 | 15 | 12 | 19 |  | MIC (Salmonella typhimurium [13]): 31.2 µg/mL (≈ 87.2 µM); MIC [14]: 500 µg/mL (≈ 1400 µM); zone of inhibition at 1000 µg/disc [22]: 10 mm
3 | CN1CC2=C(C(=O)c3ccccc3C2=O)C12C(=O)Nc1ccc(Br)cc12 (stereo unspecified) | 500 (≈ 1220 µM) | 500 (≈ 1220 µM) | 250 µg/mL (≈ 611 µM) | 10 mm | 10 | 11 | 15.6 (≈ 38.2 µM) | 250 (≈ 611 µM) | 62.5 (≈ 153 µM) | 62.5 (≈ 153 µM) | 125 (≈ 305 µM) | 500 (≈ 1220 µM) | 20 | 12 | 17 | 16 | 12 | 10 | 19 |  | MIC (Salmonella typhimurium [13]): 31.2 µg/mL (≈ 76.4 µM); MIC [14]: 500 µg/mL (≈ 1220 µM); zone of inhibition at 1000 µg/disc [22]: 8 mm
4 | O=C(O)c1cn(C2CC2)c2cc(N3CCNCC3)c(F)cc2c1=O [CIPROFLOXACIN] |  |  |  |  |  |  | < 0.78 | > 100 | > 100 | < 0.78 | < 0.78 | < 0.78 |  |  |  |  |  |  |  |  | MIC (Salmonella typhimurium [13]): > 100 µg/mL; MIC [14]: 6.25 µg/mL (≈ 18.9 µM)
5 | C=CCN1C(=O)C2(C3=C(C(=O)c4ccccc4C3=O)C3CCCN32)c2ccccc21 (stereo unspecified) |  |  |  | inactive |  |  |  |  |  |  |  |  | 8 |  | 9 |  |  |  | 9 | inactive | inhibition zone (IZ) (Candida albicans [5]): inactive; inhibition zone (IZ) (Botrytis cinerea [6]): inactive; inhibition zone (IZ) (Staphylococcus aureus [16]): inactive; inhibition zone (IZ) (Klebsiella aerogenes [18]): inactive; inhibition zone (IZ) (Proteus vulgaris [19]): inactive; inhibition zone (IZ) (Klebsiella pneumoniae [20]): inactive
6 | CN1CC2=C(C(=O)c3ccccc3C2=O)C12C(=O)c1cccc3cccc2c13 (stereo unspecified) |  |  |  | 8 mm | 8 | 9 |  |  |  |  |  |  | 9 |  | 8 |  | 8 | 9 | 10 | inactive | inhibition zone (IZ) (Staphylococcus aureus [16]): inactive; inhibition zone (IZ) (Klebsiella aerogenes [18]): inactive
7 | O=C1C2=C(C(=O)c3ccccc31)C1(C(=O)N(Cc3ccccc3)c3ccccc31)N1CCCC21 (stereo unspecified) |  |  |  | 9 mm | 8 |  |  |  |  |  |  |  | 10 | 8 | 9 | 8 | 10 | 8 | 9 | inactive | inhibition zone (IZ) (Botrytis cinerea [6]): inactive
8 | CC(=O)N1CCN(c2ccc(OCC3COC(Cn4ccnc4)(c4ccc(Cl)cc4Cl)O3)cc2)CC1 (stereo unspecified) [KETOCONAZOLE] | 15 (≈ 28.2 µM) | 25 (≈ 47 µM) | 25 µg/mL (≈ 47 µM) | 28 mm | 22 |  |  |  |  |  |  |  |  |  |  |  |  |  |  |  | inhibition zone (IZ) (Botrytis cinerea [6]): inactive
9 | C#CCN1C(=O)C2(C3=C(C(=O)c4ccccc4C3=O)C3CCCN32)c2ccccc21 (stereo unspecified) |  |  |  | inactive | 8 | 9 |  |  |  |  |  |  |  |  | 9 |  | 8 |  | 9 |  | inhibition zone (IZ) (Staphylococcus aureus [15]): inactive; inhibition zone (IZ) (Staphylococcus aureus [16]): inactive; inhibition zone (IZ) (Klebsiella aerogenes [18]): inactive; inhibition zone (IZ) (Klebsiella pneumoniae [20]): inactive; zone of inhibition at 1000 µg/disc [22]: 8 mm
10 | C=CCN1C(=O)C2(C3=C(CN2C)C(=O)c2ccccc2C3=O)c2ccccc21 (stereo unspecified) |  |  |  | 9 mm | 9 | 8 |  |  |  |  |  |  | 11 | 9 | 10 | 9 | 8 | 9 | 11 | inactive | 
